One experiment addresses O-acyltransferase (Oryctolagus cuniculus, UniProt G1SFD9). The experiment in a line: In vitro inhibition of Acyl coenzyme A:cholesterol acyltransferase in intestinal microsomes isolated from cholesterol-fed rabbits. Type of experiment: functional, Intestine. The procedure, abridged:
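Intestinal microsomes from cholesterol-fed rabbits were incubated with the compound and [1-14C]oleoyl-CoA as substrate. IC50 is the micromolar concentration giving 50% inhibition of enzyme activity. Each determination was done in triplicate.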

Experiment [1] deals with Rattus norvegicus. Description: Tested for percentage change in total cholesterol in cholic acid (0.5%)-cholesterol (1.5%) -peanut oil (5.5%)-fed rats at 3 mg/kg. Type of experiment: functional. The procedure, abridged:
(§1)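 Male Sprague-Dawley rats (200-225 g) got a single oral gavage at 4 p.m. The compound was suspended in 1.5% carboxymethylcellulose/0.2% Tween-20 in water; controls got vehicle. Rats then fed ad libitum overnight on chow with 5.5% peanut oil, 1.5% cholesterol and 0.5% cholic acid. Blood was taken by cardiac puncture under ether at 8 a.m. Serum total cholesterol is given as % change versus vehicle controls (unpaired two-tailed t-test, p<0.05).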

Experiment [2] concerns Rattus norvegicus. Description: Tested for percentage change in total cholesterol in cholic acid (0.5%)-cholesterol (1.5%) -peanut oil (5.5%)-fed rats at 30 mg/kg. Format: functional. A digest of the protocol:
as §1

As a reminder, the IC50 is the midpoint of a concentration-inhibition curve. High values mean a need for much substance, low ones inhibition by little substance.

Chain of O-acyltransferase (G1SFD9 1-524): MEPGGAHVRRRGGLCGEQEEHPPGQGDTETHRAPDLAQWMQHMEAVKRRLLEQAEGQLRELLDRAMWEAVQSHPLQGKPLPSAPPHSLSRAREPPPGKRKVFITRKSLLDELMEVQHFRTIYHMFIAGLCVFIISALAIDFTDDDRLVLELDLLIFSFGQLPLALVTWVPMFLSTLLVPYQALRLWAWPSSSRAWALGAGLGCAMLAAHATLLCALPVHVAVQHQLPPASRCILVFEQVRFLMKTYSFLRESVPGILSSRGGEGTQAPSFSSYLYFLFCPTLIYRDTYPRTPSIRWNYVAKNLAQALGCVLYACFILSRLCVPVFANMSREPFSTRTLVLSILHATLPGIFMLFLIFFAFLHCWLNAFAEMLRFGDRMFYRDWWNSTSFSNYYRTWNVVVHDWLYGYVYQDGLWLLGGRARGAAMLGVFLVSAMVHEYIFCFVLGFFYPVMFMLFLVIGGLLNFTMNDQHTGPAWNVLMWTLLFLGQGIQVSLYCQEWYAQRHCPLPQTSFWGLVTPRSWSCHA

The molecule `CC(C)c1cccc(C(C)C)c1NC(=O)CC(=O)CC(c1ccccc1)c1ccccc1` had an IC50 against O-acyltransferase of 0.044 µM. The Change with Rattus norvegicus [1] is given as -23%; in the experiment on Rattus norvegicus [2], -43%.

For `CCCCCCCC1CCC(C(=O)Nc2c(C(C)C)cccc2C(C)C)C(=O)O1` (stereo unspecified), half-maximal inhibition against O-acyltransferase (IC50) was put at 0.34 µM. In the experiment with Rattus norvegicus [2], the Change is recorded as -11%.

`CCCCCCCCCCCCC(=O)CC(=O)Nc1c(C(C)C)cccc1C(C)C` gave an IC50 on O-acyltransferase of 0.011 µM. Moreover, the Change in the experiment with Rattus norvegicus [1] is on record as -31%; with Rattus norvegicus [2], -56%.

Consider `CC(C)c1cccc(C(C)C)c1NC(=O)CC(O)CC(c1ccccc1)c1ccccc1` (stereo unspecified), for which 3.5 µM corresponded to half-maximal inhibition against O-acyltransferase (IC50). The Change with Rattus norvegicus [2] is recorded as -10%.

As for `CCCCCCCCCCCCC1CC(C(=O)Nc2c(C(C)C)cccc2C(C)C)C(=O)N1` (stereo unspecified), the IC50 against O-acyltransferase amounted to 0.053 µM. Moreover, in the experiment on Rattus norvegicus [2], the Change was -20%.

`CCCCCCCCCCCC(=O)CC(=O)Nc1c(OC)cc(OC)cc1OC` came in with an IC50 at O-acyltransferase of 0.15 µM. Moreover, the Change with Rattus norvegicus [2] is reported as -31%.

For the molecule `CCCCCCCCCCC(=O)CC(=O)Nc1c(C(C)C)cccc1C(C)C`, at O-acyltransferase, the IC50 is 0.06 µM. In addition, the Change in the experiment on Rattus norvegicus [2] is listed as -30%.

Regarding `CC(C)c1cccc(C(C)C)c1NC(=O)CC(=O)CCCCCCCCCCOC1CCCCO1` (stereo unspecified), the midpoint of inhibition against O-acyltransferase, the IC50, lay at 0.057 µM. The Change in the experiment on Rattus norvegicus [1] was -17%; with Rattus norvegicus [2] it was -67%.

Molecule `CCCCCCCCCCCC(=O)CC(=O)Nc1c(C(C)C)cccc1C(C)C` yielded an IC50 against O-acyltransferase of 0.069 µM. The figures for the Change in the experiment with Rattus norvegicus [1] and with Rattus norvegicus [2] were -25% and -43%, respectively.

The molecule `CCCCCCCCCCCC(=O)C(C)(C)C(=O)Nc1c(OC)cc(OC)cc1OC` showed an IC50 against O-acyltransferase of 0.37 µM. Moreover, the results for the Change in the experiment on Rattus norvegicus [1] and with Rattus norvegicus [2] were 0% and -44%, respectively.

Molecule `CCCCCCCCCCCCCC(=O)CC(=O)Nc1c(C(C)C)cccc1C(C)C` had an IC50 against O-acyltransferase of 0.006 µM. Moreover, the values for the Change with Rattus norvegicus [1] and with Rattus norvegicus [2] were -38% and -66%, respectively.

Regarding `CCCCCCCCCCCCC1CCCC(C(=O)Nc2c(C(C)C)cccc2C(C)C)C(=O)N1` (stereo unspecified), inhibition on O-acyltransferase was half-maximal at 0.022 µM (IC50). Moreover, the Change in the experiment on Rattus norvegicus [2] is reported as -47%.

Consider `CCCCCCCCCCCC(=O)C(C)(C)C(=O)N(C)c1c(OC)cc(OC)cc1OC`, for which, in the experiment with Rattus norvegicus [2], the Change was -40%.

For the molecule `CC(C)c1cccc(C(C)C)c1NC(=O)CC(=O)C(c1ccccc1)c1ccccc1`, the IC50 against O-acyltransferase stood at 0.035 µM. Further, the Change in the experiment with Rattus norvegicus [1] is -21%; with Rattus norvegicus [2] it was -65%.

Regarding `CCCCCCC1CCC(C(=O)Nc2c(C(C)C)cccc2C(C)C)C(=O)O1` (stereo unspecified), the Change in the experiment on Rattus norvegicus [2] was -43%.

`CC(C)c1cccc(C(C)C)c1NC(=O)CC(=O)CCCCCCCCCCO` had an IC50 on O-acyltransferase of 0.23 µM. In addition, the Change in the experiment with Rattus norvegicus [1] is given as -2%; in the experiment with Rattus norvegicus [2], -29%.

`CCCCCCCCCCCC(=O)C(C)(C)C(=O)N(C)c1c(C(C)C)cccc1C(C)C` returned an IC50 against O-acyltransferase of 1 µM. For the same molecule, the results for the Change in the experiment on Rattus norvegicus [1] and with Rattus norvegicus [2] were 0% and -60%, respectively.

Regarding `CCCCCCCCCCCCCCC(=O)CC(=O)Nc1c(C(C)C)cccc1C(C)C`, the midpoint of inhibition against O-acyltransferase, the IC50, lay at 0.024 µM. Besides, the values for the Change with Rattus norvegicus [1] and with Rattus norvegicus [2] were -34% and -57%, respectively.

On O-acyltransferase, `CC(C)c1cccc(C(C)C)c1NC(=O)CC(=O)c1ccccc1` yielded an IC50 of 0.81 µM. The results for the Change in the experiment on Rattus norvegicus [1] and in the experiment with Rattus norvegicus [2] were 0% and -4%, respectively.

For `CC(C)c1cccc(C(C)C)c1NC(=O)CC(=O)C1(c2ccccc2)CCCC1`, 0.011 µM corresponded to half-maximal inhibition against O-acyltransferase (IC50). Moreover, the Change in the experiment on Rattus norvegicus [2] is given as -37%.

For the molecule `CCCCCCCCCC(=O)CC(=O)Nc1c(C(C)C)cccc1C(C)C`, on O-acyltransferase, the half-inhibitory concentration (IC50) amounted to 0.097 µM. In addition, the Change is given as -5% with Rattus norvegicus [1] and -54% in the experiment on Rattus norvegicus [2].

On to `CCCCCCCC1CC(C(=O)Nc2c(C(C)C)cccc2C(C)C)C(=O)O1` (stereo unspecified), for which, in the experiment with Rattus norvegicus [2], the Change is recorded as -26%.

On O-acyltransferase, `CC(C)c1cccc(C(C)C)c1NC(=O)C/C(CC(c1ccccc1)c1ccccc1)=N\O` showed an IC50 of 0.21 µM. Besides, the Change with Rattus norvegicus [1] was 0%; in the experiment on Rattus norvegicus [2], -1%.

The values are drawn from ChEMBL document CHEMBL1126837, “Inhibitors of acyl-CoA:cholesterol acyltransferase. 5. Identification and structure-activity relationships of novel beta-ketoamides as hypocholesterolemic agents” (J Med Chem, 1993).
